The species entered for data set [1] is Rattus norvegicus. The experiment in a line: Maximum velocity in rat liver adenylate kinase II relative to ATP(=100). The following applies: in vivo. The data set is classed as ADME, organism-based. Put shortly: (§1)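 Rat liver AK II and AK III, isolated as before. Optical density change at 340 nm followed at 22-24 °C in 1 mL. Five or more substrate concentrations; stocks contained equimolar MgCl2. Vmax comes from linear Lineweaver-Burk plots and is expressed relative to ATP (100).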

For data set [2], the species on record is Rattus norvegicus. The experiment in a line: Maximum velocity in rat liver adenylate kinase III relative to ATP(=100). The data set is classed as ADME, organism-based. The following applies: in vivo. In short, it runs like this: as §1
Data set [3] concerns the target Adenylate kinase 2, mitochondrial (Rattus norvegicus, UniProt P29410). The experiment in a line: Competitive inhibition of adenylate kinase II in rat liver with respect to ATP. The format is tissue-based. Put shortly:
(§2)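 Rat liver adenylate kinase isozymes (AK II, AK III), isolated as before. Read as rate of change in optical density at 340 nm, 22-24 °C, 1 mL final volume. Five or more levels of ATP at each of two inhibitor levels, inhibitor at 1-5 times the inhibition constant. Ki taken from replots of inhibitor concentration vs Lineweaver-Burk slopes. Stocks contained equimolar MgCl2.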

Data set [4] deals with GTP:AMP phosphotransferase AK3, mitochondrial (Rattus norvegicus, UniProt P29411). The experiment in a line: Competitive inhibition of adenylate kinase III in rat liver with respect to ATP. The data set is classed as tissue-based. Put shortly:
as §2

Data set [5] can be described thus: Reaction velocity relative to ATP (=1) in yeast hexokinase was determined at 5 mM concentration. The data set is classed as ADME. The following applies: 5000 µM.
Data set [6] is filed under the species Rattus norvegicus. The experiment in a line: Substrate property, maximum velocity relative to ADP (100) in rat muscle pyruvate kinase was determined. The format is ADME, organism-based. The following applies: in vivo. In short, it runs like this:
(§3)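 Rat muscle, liver and kidney pyruvate kinase isozymes, isolated as before, with ADP analogues as substrate. Optical density change at 340 nm, 22-24 °C, 1 mL. Five or more substrate concentrations. Km and Vmax come from linear Lineweaver-Burk plots, with Vmax relative to ADP (100).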

Data set [7] in a line: Substrate property, maximum velocity relative to ADP (100) in rat muscle pyruvate kinase was determined. Conditions: in vitro.
The species entered for data set [8] is Rattus norvegicus. Kind of data set: Substrate concentration for half maximum- reaction velocity in rat liver pyruvate kinase. The following applies: in vivo. The format is ADME, organism-based. In short, it runs like this:
as §3

The species named for data set [9] is Rattus norvegicus. Kind of data set: Substrate concentration for half maximum-velocity in rat kidney pyruvate kinase was determined. The data set is classed as ADME, organism-based. The following applies: in vivo. In short, it runs like this:
as §3

Data set [10] is filed under the species Rattus norvegicus. Kind of data set: Substrate concentration for half maximum-velocity in rat muscle pyruvate kinase was determined. The data set is classed as ADME, organism-based. Conditions: in vivo. Put shortly:
as §3

The species entered for data set [11] is Rattus norvegicus. The experiment in a line: Substrate property, maximum velocity relative to ADP (100) in rat kidney pyruvate kinase was determined. Conditions: in vivo. The format is ADME, organism-based. In short, it runs like this:
as §3

For data set [12], the species on record is Rattus norvegicus. Kind of data set: Substrate property, maximum velocity relative to ADP (100) in rat liver pyruvate kinase was determined. The data set is classed as ADME, organism-based. The following applies: in vivo. Put shortly: as §3
The species named for data set [13] is Rattus norvegicus. Kind of data set: Maximum velocity relative to ADP (100) in rat muscle pyruvate kinase was determined. The data set is classed as ADME, organism-based. The following applies: in vivo. In short, it runs like this:
as §3

One may read the Ki as a dissociation constant, usually derived from enzyme kinetics or from competition with a known ligand. The low end stands for tighter binding, the high end for weaker binding. Broadly, the Km is the substrate concentration at which the rate is half of its maximum.

Chain of GTP:AMP phosphotransferase AK3, mitochondrial (P29411 whole entry): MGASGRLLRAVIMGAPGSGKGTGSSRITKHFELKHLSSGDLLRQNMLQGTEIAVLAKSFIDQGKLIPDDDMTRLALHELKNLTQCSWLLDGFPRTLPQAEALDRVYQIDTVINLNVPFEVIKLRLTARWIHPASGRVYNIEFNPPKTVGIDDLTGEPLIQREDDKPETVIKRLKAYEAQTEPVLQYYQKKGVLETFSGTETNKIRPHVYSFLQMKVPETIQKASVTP

Take `CC(=O)N(C)CCCCN(C)c1ncnc2c1ncn2[C@@H]1O[C@H](COP(=O)(O)OP(=O)(O)OP(=O)(O)O)[C@@H](O)[C@H]1O`: the Vmax in the data set filed under Rattus norvegicus [1] and in the data set listed under Rattus norvegicus [2] was 0% each time. Also, the results for the Ki in data set [3] and in [4] were 1100 µM and 900 µM, respectively.
As for `CN(CCCCN(C)c1ncnc2c1ncn2[C@@H]1O[C@H](COP(=O)(O)OP(=O)(O)OP(=O)(O)O)[C@@H](O)[C@H]1O)C(=O)CCCNC(=O)CI`, the “Velocity relative to ATP” value in data set [5] is 1.2.
`O=C(CI)NCCCCCCCCNc1ncnc2c1ncn2[C@@H]1O[C@H](COP(=O)(O)OP(=O)(O)OP(=O)(O)O)[C@@H](O)[C@H]1O`: in data set [5], the “Velocity relative to ATP” value came out at 1.8.
For `CC(=O)NCCCCCCNc1nc2c(N)ncnc2n1[C@@H]1O[C@H](COP(=O)(O)OP(=O)(O)O)[C@@H](O)[C@H]1O`, the Vmax (in the data set listed under Rattus norvegicus [6]; in data set [7]) was 0% throughout.
Regarding `CC(=O)N(C)CCCCN(C)c1ncnc2c1ncn2[C@@H]1O[C@H](COP(=O)(O)OP(=O)(O)O)[C@@H](O)[C@H]1O`, the Km in the data set filed under Rattus norvegicus [8] amounted to 700 µM; in the data set filed under Rattus norvegicus [9] it was 1700 µM; in the data set filed under Rattus norvegicus [10], 3600 µM. Moreover, the values for the Vmax in the data set listed under Rattus norvegicus [6], in the data set filed under Rattus norvegicus [11] and in the data set listed under Rattus norvegicus [12] were 20%, 18% and 21%, respectively.
As to `CN(CCCN(C)C(=O)CCCCNc1ncnc2c1ncn2[C@@H]1O[C@H](COP(=O)(O)OP(=O)(O)OP(=O)(O)O)[C@@H](O)[C@H]1O)C(=O)CCCCNC(=O)CI`, the “Velocity relative to ATP” value in [5] is recorded as 0.73.
Take `Nc1ncnc2c1nc(NCCCCCCCCNC(=O)CI)n2[C@@H]1O[C@H](COP(=O)(O)OP(=O)(O)OP(=O)(O)O)[C@@H](O)[C@H]1O`: the “Velocity relative to ATP” value in data set [5] came out at 0.54.
On to `CN(CCCN(C)C(=O)CCCCNc1ncnc2c1ncn2[C@@H]1O[C@H](COP(=O)(O)OP(=O)(O)O)[C@@H](O)[C@H]1O)C(=O)CCCCNC(=O)OCc1ccccc1`, for which the Km in the data set listed under Rattus norvegicus [10] amounted to 70 µM. Also, the Vmax in the data set filed under Rattus norvegicus [13] was 1.5%.

Values taken from ChEMBL document CHEMBL1122036, “Use of adenine nucleotide derivatives to assess the potential of exo-active-site-directed reagents as species- or isozyme-specific enzyme inactivators. 3. Synthesis of adenosine 5'-triphosphate derivatives with N6- or 8-substituents bearing iodoacetyl groups” (J Med Chem, 1982).
